Reference: ChEMBL document CHEMBL4732088, “Identification and optimization of piperlongumine analogues as potential antioxidant and anti-inflammatory agents via activation of Nrf2” (Eur J Med Chem, 2021)
Active and inactive are the calls of the source. The calls are words filed in the database; no cut-off is given here.

How the values were obtained:
PC-12 [1] = test: Neuroprotective activity against 6-OHDA-induced cell damage in rat PC12 cells assessed as cell viability at 20 uM after 24 hrs by MTT assay (reference value: 45.23 +/- 4.37 %); assay type: functional; details: for viability at 20 µM: read-out: Activity
PC-12 [2] = test: Neuroprotective activity against H2O2-induced cell damage in rat PC12 cells assessed as cell viability at 20 uM after 24 hrs by MTT assay (reference value: 46 +/- 4.12 %); assay type: functional; details: read-out: Activity
PC-12 [3] = test: Cytotoxicity against rat PC12 cells at 50 uM by MTT assay; assay type: cell-based; details: pc-12, 50 µM
In short: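 Rat PC12 cells exposed to compounds at 50 μM; viability by MTT assay.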

PC-12 [4] = test: Neuroprotective activity against H2O2-induced cell damage in rat PC12 cells at 20 uM after 24 hrs by MTT assay; assay type: functional, cell-based
PC-12 [5] = test: Neuroprotective activity against 6-OHDA-induced cell damage in rat PC12 cells at 20 uM after 24 hrs by MTT assay; assay type: functional, cell-based
PC-12 [6] = test: Upregulation of Nrf2 expression in rat PC12 cells at 20 uM after 24 hrs by Western blot analysis; assay type: functional, cell-based
In short: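 Rat PC12 cells exposed to compound for 24 h. Nrf2 protein detected by western blot. Mean ± SD, n = 3.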

| SMILES | viability at 20 µM (PC-12 [1]) [%] | viability at 20 µM (PC-12 [2]) [%] | further results |
| --- | --- | --- | --- |
| CC(C)(C)C(=O)N1CCN(C(=O)/C=C/c2cccc(Cl)c2)C1=O | 68.3 | 69.2 | – |
| COc1cc(/C=C/C(=O)N2CCC=CC2=O)cc(OC)c1OC [PIPLARTINE] | – | – | Activity (PC-12 [3]): Toxic |
| C=C(C)C(=O)N1CCN(C(=O)/C=C/c2ccc(F)cc2)C1=O | 30.2 | 38 | Activity (PC-12 [3]): Toxic |
| CCC(=O)N1CCN(C(=O)/C=C/c2ccc(F)cc2)C1=O | 70.2 | 71.6 | – |
| CC(C)(C)C(=O)N1CCN(C(=O)/C=C/c2ccc3c(c2)OCO3)C1=O | 62.3 | 63.3 | – |
| O=C(/C=C/c1cccs1)N1CCNC1=O | 64.2 | 65.2 | – |
| CC(C)(C)C(=O)N1CCN(C(=O)/C=C/c2ccccc2)C1=O | 60.1 | 61.5 | – |
| CC(=O)N1CCN(C(=O)/C=C/c2ccc(F)cc2)C1=O | 72.3 | 70.4 | – |
| CN(C)C(=O)N1CCN(C(=O)/C=C/c2ccc(F)cc2)C1=O | 71.3 | 73.8 | – |
| O=C(/C=C/c1ccccc1)N1CCCCC1=O | – | – | Activity (PC-12 [4]): Active; Activity (PC-12 [1]): Active; Activity (PC-12 [5]): Active |
| C=CC(=O)N1CCN(C(=O)/C=C/c2ccc(F)cc2)C1=O | 43.8 | 44 | Activity (PC-12 [3]): Toxic |
| CC(C)(C)C(=O)N1CCN(C(=O)/C=C/c2ccc(F)cc2)C1=O | 72.2 | 73.6 | – |
| O=C(/C=C/c1ccc(C(F)(F)F)cc1)N1CCNC1=O | 65.3 | 67.7 | – |
| O=C(/C=C/c1ccc(F)cc1)N1CCNC1=O | 69.1 | 68.6 | Activity (PC-12 [6]): Active |
| CC(=O)N/C(=C\c1ccccc1)C(=O)N1CCN(C(=O)C(C)(C)C)C1=O | 71.2 | 72.7 | – |
| O=C(/C=C/c1ccc(F)cc1)N1CCN(C(=O)CCCl)C1=O | 37.1 | 43.2 | Activity (PC-12 [3]): Toxic |
| CCN(C)C(=O)N1CCN(C(=O)CCc2ccc(F)cc2)C1=O | 62.5 | 59.5 | – |
| O=C(/C=C/c1ccc(F)cc1)N1CCN(C(=O)N2CCCCC2)C1=O | 72.1 | 72.8 | – |
| O=C(CCc1ccc(F)cc1)N1CCNC1=O | 56.3 | 53.6 | – |

| SMILES | viability at 20 µM (PC-12 [1]) [%] | viability at 20 µM (PC-12 [2]) [%] | further results |
| --- | --- | --- | --- |
| CC(C)(C)C(=O)N1CCN(C(=O)/C=C/c2ccc(C#N)cc2)C1=O | 71.1 | 71.4 | – |
| CC(C)(C)C(=O)N1CCN(C(=O)/C=C/c2ccccc2F)C1=O | 72.3 | 72.4 | – |
| CC(C)(C)C(=O)N1CCN(C(=O)/C=C/c2ccc(C(F)(F)F)cc2)C1=O | 71.1 | 72.5 | – |
| O=C(/C=C/c1ccc(F)cc1)N1CCN(C(=O)c2cccs2)C1=O | 60.8 | 62.2 | – |
| CC(C)(C)C(=O)N1CCN(C(=O)/C=C/c2c(F)cccc2Cl)C1=O | 71.1 | – | – |
| CC(C)(C)C(=O)N1CCN(C(=O)/C=C/c2ccc(Cl)cc2)C1=O | 71.1 | 72 | – |
| O=C(/C=C/c1ccccc1)N1CCCNC1=O | – | – | Activity (PC-12 [4]): Active; Activity (PC-12 [1]): Active; Activity (PC-12 [5]): Active |
| CC(C)(C)C(=O)N1CCN(C(=O)/C=C/c2ccco2)C1=O | 68.3 | 69.7 | – |
| O=C(/C=C/c1ccc(F)cc1)N1CCN(C(=O)c2ccccc2)C1=O | 60.3 | 63.3 | – |
| N#Cc1ccc(C(=O)N2CCN(C(=O)/C=C/c3ccc(F)cc3)C2=O)cc1 | 52.3 | 55.1 | Activity (PC-12 [3]): Toxic |
| CC(C)(C)C(=O)N1CCN(C(=O)/C=C/c2ccccc2Cl)C1=O | 69 | 70 | – |
| CCCC(=O)N1CCN(C(=O)/C=C/c2ccc(F)cc2)C1=O | 69.3 | 70.2 | – |
| O=C(/C=C/c1ccccc1)N1CCNC1=O | – | – | Activity (PC-12 [4]): Active; Activity (PC-12 [1]): Active; Activity (PC-12 [5]): Active |
| CC(C)(C)C(=O)N1CCN(C(=O)/C=C/c2cccc3ccccc23)C1=O | 71.8 | 72.3 | – |
| O=C(/C=C/c1ccco1)N1CCNC1=O | 60 | 64.1 | – |
| CC(C)(C)C(=O)N1CCN(C(=O)/C=C/c2cccs2)C1=O | 68.2 | 69.2 | – |
| CC(C)(C)C(=O)N1CCN(C(=O)/C=C/c2ccncc2)C1=O | 69.6 | 71.1 | – |
| CC(C)(C)C(=O)N1CCN(C(=O)/C=C/c2cccc(F)c2)C1=O | 69.3 | 71 | – |
